Source: ChEMBL document CHEMBL1147988, “Synthesis of bridged piperazines with sigma receptor affinity” (Eur J Med Chem, 2007)

What was measured:
Sigma 2 receptor = assay: Displacement of [3H]ditolylguanidine from sigma 2 receptor in Sprague-Dawley rat liver membrane; assay type: cell membranes
Cavia porcellus = species: Cavia porcellus; assay: Displacement of [3H]MK-801 from NMDA receptor in guinea pig brain membrane at 10 uM; assay type: cell membranes
Procedure, shortened: (§1)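 Single-point screen: percent inhibition of radioligand binding to guinea pig brain membranes with test compound at 10 µM.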

[1] = biological target: Mu-type opioid receptor (Cavia porcellus) (UniProt P97266); assay: Displacement of [3H]DAMGO from mu opioid receptor in guinea pig brain membrane at 10 uM; assay type: cell membranes; procedure, shortened: as §1
Sequence of Mu-type opioid receptor (Cavia porcellus) (P97266 whole entry): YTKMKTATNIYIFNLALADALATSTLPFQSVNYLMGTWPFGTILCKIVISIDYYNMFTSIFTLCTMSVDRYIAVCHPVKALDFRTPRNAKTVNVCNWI

[2] = biological target: Sigma non-opioid intracellular receptor 1 (Cavia porcellus, UniProt Q60492); assay: Displacement of [3H](+)-pentazocine from sigma 1 receptor in guinea pig brain membrane; assay type: cell membranes
Sequence of Sigma non-opioid intracellular receptor 1 (Q60492 whole entry): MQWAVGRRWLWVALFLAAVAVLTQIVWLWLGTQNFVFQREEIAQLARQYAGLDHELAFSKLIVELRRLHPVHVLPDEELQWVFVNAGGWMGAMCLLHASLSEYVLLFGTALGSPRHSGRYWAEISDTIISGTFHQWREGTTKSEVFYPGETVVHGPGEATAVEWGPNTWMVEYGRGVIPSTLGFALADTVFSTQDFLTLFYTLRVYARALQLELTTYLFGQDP

[3] = biological target: Kappa-type opioid receptor (Cavia porcellus, UniProt P41144); assay: Displacement of [3H]U-69593 from kappa opioid receptor in guinea pig brain membrane; assay type: cell membranes
Sequence of Kappa-type opioid receptor (P41144 whole entry): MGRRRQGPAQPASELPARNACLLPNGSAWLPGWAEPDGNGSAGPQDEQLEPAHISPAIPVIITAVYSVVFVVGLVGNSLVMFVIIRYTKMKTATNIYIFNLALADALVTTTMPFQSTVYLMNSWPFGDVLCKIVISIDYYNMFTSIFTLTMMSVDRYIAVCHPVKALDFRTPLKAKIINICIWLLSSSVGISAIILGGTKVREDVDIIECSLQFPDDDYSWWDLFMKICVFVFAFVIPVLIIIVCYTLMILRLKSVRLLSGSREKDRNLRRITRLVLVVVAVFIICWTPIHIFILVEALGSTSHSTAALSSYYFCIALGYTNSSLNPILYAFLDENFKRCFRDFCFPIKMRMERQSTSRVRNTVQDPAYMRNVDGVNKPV

[4] = biological target: Kappa-type opioid receptor (Cavia porcellus) (UniProt P41144); assay: Displacement of [3H]U-69593 from kappa opioid receptor in guinea pig brain membrane at 10 uM; assay type: cell membranes
Sequence of Kappa-type opioid receptor (Cavia porcellus) (P41144 whole entry): as above
Procedure, shortened: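 Single-concentration test reported as percent inhibition of [3H]-U-69593 binding to guinea pig brain membranes. All experiments run in triplicate. Glass fibre filters presoaked 2 h at 4 °C in 0.5% polyethylenimine, then harvested by filtration. Bound radioactivity counted by liquid scintillation at 66% counting efficiency.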

[5] = biological target: Sigma non-opioid intracellular receptor 1 (Cavia porcellus) (UniProt Q60492); assay: Selectivity for guinea pig sigma 1 receptor over rat sigma 2 receptor
Sequence of Sigma non-opioid intracellular receptor 1 (Cavia porcellus) (Q60492 whole entry): as the sequence (Q60492 whole entry) above

Mu-type opioid receptor = Mu-type opioid receptor (Cavia porcellus, UniProt P97266); assay: Displacement of [3H]DAMGO from mu opioid receptor in guinea pig brain membrane; assay type: cell membranes
Sequence of Mu-type opioid receptor (P97266 whole entry): as the sequence (P97266 whole entry) above

[6] = Displacement of [3H]MK-801 from NMDA receptor in guinea pig brain membrane; assay type: cell membranes, Cavia porcellus

Structure (SMILES)	Ki (Sigma 2 receptor) [nM]	inhibition (Cavia porcellus) [%]	inhibition [1] [%]	Ki [2] [nM]	Ki [3] [nM]	inhibition [4] [%]	Selectivity ratio [5]	Ki (Mu-type opioid receptor) [µM]	Ki [6] [nM]
COC1(OC)CC[C@H]2CN(C)[C@@H]1CN2Cc1ccccc1	1830	44.3	27.6	3500	> 10000				
CN1C[C@@H]2CC[C@@H](OCc3ccccc3)[C@H]1CN2Cc1ccccc1	30.4	0	70.4	16.2	585				
CCCCN1CC2CCC(O)C1CN2Cc1ccccc1 (centres undefined)	447	52.3	37.9	23.4	1600				
CN1CC2CCC(O)C1CN2Cc1ccccc1 (single isomer, unassigned; form 1) [listing 1 of 2 here]		13.7	4.7			13.2			
CN1CC2CCC(O)C1CN2Cc1ccccc1 (single isomer, unassigned; form 1) [listing 2 of 2 here]	2890			4970					
CN1CC2CCC(O)C1CN2Cc1ccccc1 (single isomer, unassigned; form 2) [listing 1 of 2 here]	4180			2400					
COC1CCC2CN(CCc3ccccc3)C1CN2Cc1ccccc1 (centres undefined)	297	50.5	68.6	76	5020				
CN1CC2CCC(O)C1CN2Cc1ccccc1 (single isomer, unassigned; form 2) [listing 2 of 2 here]		21	8.5			12.6			
CCCCN1CC2CCC(OC)C1CN2Cc1ccccc1 (centres undefined)	219	55.5	37.4	13.2	157		16		
CO[C@@H]1CC[C@H]2CN(C)[C@@H]1CN2Cc1ccccc1	327	8.7	21.5	1350	3590				
CCCCN1CC2CCC(OCc3ccccc3)C1CN2Cc1ccccc1 (centres undefined)	820	21.5		39.5	1110		21	3.32	
OC1CCC2CN(CCc3ccccc3)C1CN2Cc1ccccc1 (single isomer, unassigned)	588	20.6		29.5	1290			4.05	
CN[C@]1(c2ccccc2Cl)CCCCC1=O [ESKETAMINE]									108
c1ccc(C2(N3CCCCC3)CCCCC2)cc1 [PHENCYCLIDINE]									28
c1ccc(CCN2CC3CCC(OCc4ccccc4)C2CN3Cc2ccccc2)cc1 (centres undefined)	628	16.4	34.8	175	2230				
O[C@@H]1CCC2CN(CCc3ccccc3)C1CN2Cc1ccccc1 (some centres undefined)	343	21.9		33.3	2460			4.96	
